The results in this text go back to ChEMBL document CHEMBL2062386, “Discovery of LFF571: an investigational agent for Clostridium difficile infection” (J Med Chem, 2012).

Values after ≈ are worked out from the molar mass of the structure shown. Active and inactive are the calls of the source. The rule behind the calls is not given here.

The subject of one series is Enterococcus faecium. The series can be described thus: Antibacterial activity against Enterococcus faecium 7130724 by broth microdilution method. Format: functional.
The subject of series [1] is Enterococcus faecalis. The series can be described thus: Antibacterial activity against Enterococcus faecalis ATCC 29212 by broth microdilution method. Format: functional. The method, boiled down:
(§1)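 Broth microdilution MICs were run per CLSI M07-A8 (2009). The strain panel included C. difficile ATCC 43255, E. faecalis ATCC 29212 and S. pyogenes ATCC BAA-595.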
Background: In broth dilution the organism is exposed to a series of concentrations in liquid medium.

The subject of series [2] is Staphylococcus aureus. The series can be described thus: Antibacterial activity against Staphylococcus aureus A4.018 by broth microdilution method. Format: functional.
In the next series the test system is Streptococcus pyogenes. The series can be described thus: Antibacterial activity against Streptococcus pyogenes ATCC BAA-595 by broth microdilution method. Format: functional. Summed up: as §1
A short description of series [3]: Antibacterial activity against Clostridium difficile ATCC 43255 by broth microdilution method. The following applies: Clostridioides difficile. Format: functional. Summed up: as §1
Series [4] can be described thus: Binding affinity to Escherichia coli GDPNP-labelled EF-Tu by surface plasmon resonance analysis. (In SPR one partner is held on a chip, and binding of the other changes the refractive index at the surface.)
Series [5] has as its system Staphylococcus aureus. Nature of the series: Antibacterial activity against Staphylococcus aureus ATCC 49951 infected in CD1 mouse assessed as mouse survival up to 5 days. Format: functional. The following applies: ATCC 49951, 120 h. The method, boiled down: (§2)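 Female CD1 mice (21–25 g) were infected ip with 1 × 10^8 CFU/mouse, 10–100× the minimal lethal dose. E. faecalis NB04025 was given in 50% rat fecal extract and S. aureus ATCC 49951 in 0.9% NaCl. Compound was given by iv tail-vein bolus at 1 and 5 h post-inoculation, at several dose levels (6 mice/group). ED50 with 95% CI was derived by probit analysis of day-5 survival.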

In series [6] the test system is Enterococcus faecalis. The series can be described thus: Antibacterial activity against Enterococcus faecalis NB04025 infected in CD1 mouse assessed as mouse survival up to 5 days. Format: functional. The settings on record: NB04025, 120 h. The method, boiled down:
as §2

Series [7] in a line: Antibacterial activity against Clostridium difficile ATCC 43255 infected in golden syrian hamster assessed as survival rate at 0.2 mg/kg, po qd administered days 1 to 5 measured on days 6 to 21. Format: functional. The settings on record: Clostridioides difficile. The method, boiled down:
(§3)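 Golden Syrian hamsters got clindamycin 10 mg/kg sc on day −1. On day 0 they were gavaged with ~7.5 × 10^6 CFU C. difficile ATCC 43255 (0.75 mL). From 24 h post-infection they were dosed orally once daily for up to 5 days (8/dose), in a NaOH/PEG-400/2.5% Cremophor EL solution diluted in pH 7.4 PBS. Vehicle controls were included, and animals were observed twice daily through day 21.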

Series [8] is described as follows: Antibacterial activity against Clostridium difficile ATCC 43255 infected in golden syrian hamster assessed as survival rate at 2 mg/kg, po qd administered days 1 to 5 measured on days 6 to 21. Format: functional. The settings on record: Clostridioides difficile. Summed up:
as §3

A short description of series [9]: Antibacterial activity against Clostridium difficile ATCC 43255 infected in golden syrian hamster assessed as survival rate at 20 mg/kg, po qd administered days 1 to 5 measured on days 6 to 21. Format: functional. The settings on record: Clostridioides difficile. Summed up:
as §3

A short description of series [10]: Drug level in Clostridium difficile infected golden syrian hamster cecum at 20 mg/kg, po qd administered for 5 days measured at 1 hr post dose. Format: ADME, organism-based, Mesocricetus auratus, Caecum. More on the design: dose 20 mg/kg, route oral. The settings on record: read-out: Drug uptake. Summed up:
(§4)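 C. difficile-infected hamsters received 20 mg/kg orally (0.6 mL at 3.3 mg/mL) once daily for 5 days. At 1 and 3 h after the fifth dose, 3 animals per time point were sampled: plasma (K2-EDTA, cardiac puncture) and cecal contents. Cecal contents were homogenized in PBS/25% acetonitrile (final 1:25 dilution). Samples were protein-precipitated with acetonitrile containing glyburide internal standard.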

Series [11] can be described thus: Drug level in Clostridium difficile infected golden syrian hamster cecum at 20 mg/kg, po qd administered for 5 days measured at 3 hrs post dose. Format: ADME, organism-based, Mesocricetus auratus, Caecum. More on the design: dose 20 mg/kg, route oral. The following applies: read-out: Drug uptake. The method, boiled down: as §4
The nature of series [12]: Plasma concentration in Clostridium difficile infected golden syrian hamster at 20 mg/kg, po qd administered for 5 days measured at 1 hr post dose. Format: ADME, organism-based, Mesocricetus auratus. More on the design: dose 20 mg/kg, route oral. The following applies: for concentration at 1 h: golden Syrian, plasma. Summed up:
as §4

Series [13] in a line: Plasma concentration in Clostridium difficile infected golden syrian hamster at 20 mg/kg, po qd administered for 5 days measured at 3 hrs post dose. Format: ADME, organism-based, Mesocricetus auratus. Details: dose 20 mg/kg, route oral. The following applies: for Cp: in vivo, 3 h, BLD = below limit of detection. The method, boiled down: as §4
The subject of series [14] is Clostridium difficile ATCC 43255. Nature of the series: Antibacterial activity against Clostridium difficile ATCC 43255 infected in golden syrian hamster assessed as decrease in toxin level in cecum after 21 days by ELISA. Format: functional. The settings on record: Caecum. Summed up:
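In the clindamycin-pretreated, C. difficile-infected hamster model, oral compound was given once daily on days 1–5. Surviving animals were euthanized at study end (day 21). Cecal homogenates were assayed for C. difficile toxins A and B by Tox A/B II ELISA per kit directions.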
In general terms: ELISA stands for enzyme-linked immunosorbent assay.

Series [15] relates to Escherichia coli. The series can be described thus: Inhibition of protein synthesis in Escherichia coli S30 extract at 2 uM after 75 mins by luciferase based luminescence assay relative to GE2270A. Format: functional.
Series [16] has as its system Clostridium difficile ATCC 43255. Nature of the series: Antibacterial activity against Clostridium difficile ATCC 43255 infected in po dosed golden syrian hamster assessed as survival rate administered qd for days 1 to 5 measured on after 6 to 21 days. Format: functional, organism-based. Summed up: as §3
Series [17] has as its system Escherichia coli. Nature of the series: Inhibition of protein synthesis in Escherichia coli S30 extract after 75 mins by luciferase based luminescence assay relative to GE2270A. Format: functional, organism-based.
Series [18] is described as follows: Oral bioavailability in Sprague-Dawley rat. Format: ADME, organism-based. The following applies: in vivo. Summed up:
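Male Sprague–Dawley rats (220–270 g, N = 2 or 3) were used, including iv dosing. Rats were fasted overnight and for 8 h post-dose. Plasma (K2-EDTA) was protein-precipitated with acetonitrile containing glyburide internal standard and analysed by LC–MS/MS (C18, formic acid water/acetonitrile gradient).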

By MIC is commonly meant the lowest concentration found to suppress growth. The Kd is the equilibrium constant for the complex coming apart. Read a high Kd as lower affinity. In general, ED50 refers to the dose that gives a 50% effect, or the effect in half of the subjects. On to `CNC(=O)C[C@@H]1NC(=O)c2csc(n2)-c2ccc(-c3nc(N(CCCC(=O)O)C(=O)OCCCC(=O)O)cs3)nc2-c2csc(n2)-c2csc(n2)[C@H]([C@@H](O)c2ccccc2)NC(=O)CNC(=O)c2nc(sc2COC)[C@H](C(C)C)NC(=O)c2nc1sc2C`, for which the MIC against Enterococcus faecium was 0.5 µg/mL (≈ 0.381 µM); in the series with Enterococcus faecalis [1], 0.5 µg/mL (≈ 0.381 µM); in the series with Staphylococcus aureus [2] it was 1 µg/mL (≈ 0.762 µM); with Streptococcus pyogenes, 2 µg/mL (≈ 1.52 µM); in series [3], 0.03 µg/mL (≈ 0.0229 µM). This compound yielded a Kd in series [4] of 8 nM. In addition, the ED50 in the series with Staphylococcus aureus [5] and in the series with Enterococcus faecalis [6] was 11 mg/kg throughout. In series [7], the survival at 0.2 mg/kg was determined as 0%. The survival at 2 mg/kg in series [8] stood at 100%. In series [9], the survival at 20 mg/kg was found to be 100%. The values for the concentration at 1 h in series [10] and in series [12] were 129 µM and 63.9 nM, respectively. Further, in series [11], the concentration at 3 h turned out to be 72 µM. Moreover, in [13], the Cp result is given as “BLD”. In series [14], the outcome was Active.
What is called inhibition is the relative decrease from the control value, in per cent. A lower inhibition goes with a weak effect. In the case of `CNC(=O)C[C@@H]1NC(=O)c2csc(n2)-c2ccc(-c3nc(NC(=O)[C@H]4CC[C@H](C(=O)O)CC4)cs3)nc2-c2csc(n2)-c2csc(n2)[C@H]([C@@H](O)c2ccccc2)NC(=O)CNC(=O)c2nc(sc2COC)[C@H](C(C)C)NC(=O)c2nc1sc2C`, the MIC in the series on Enterococcus faecium was found to be 0.06 µg/mL (≈ 0.048 µM); in the series on Enterococcus faecalis [1], 0.06 µg/mL (≈ 0.048 µM); in the series with Staphylococcus aureus [2], 0.125 µg/mL (≈ 0.1 µM); in the series with Streptococcus pyogenes it was 4 µg/mL (≈ 3.2 µM); in series [3] it was 0.06 µg/mL (≈ 0.048 µM). The compound also gave an inhibition at 2 µM in the series on Escherichia coli [15] of 30%. The same compound returned a dissociation constant Kd in [4] of 43 nM. The ED50 in the series on Staphylococcus aureus [5] stood at 5.2 mg/kg; with Enterococcus faecalis [6], 0.6 mg/kg. Further, in series [16], the Survival entry is “Dose-dependent effect”. In addition, the survival at 0.2 mg/kg in [7] amounted to 0%. The survival at 2 mg/kg in series [8] is 62.5%. Also, in [9], the survival at 20 mg/kg came to 100%. Further, the concentration at 1 h in series [10] was determined as 18 µM. In addition, the concentration at 3 h in [11] worked out at 39 µM. Further, the Cp result in series [12] (in vivo, 1 h, BLD = below limit of detection) was “BLD”; in series [13] it was “BLD”. In addition, the outcome in series [14] was Active.
By IC50 is commonly meant the concentration that gives 50% inhibition. A lower IC50 goes with greater potency. `CNC(=O)C[C@@H]1NC(=O)c2csc(n2)-c2ccc(-c3nc(C4=N[C@H](C(=O)N5CCC[C@H]5C(N)=O)CO4)cs3)nc2-c2csc(n2)-c2csc(n2)[C@H]([C@@H](O)c2ccccc2)NC(=O)CNC(=O)c2nc(sc2COC)[C@H](C(C)C)NC(=O)c2nc1sc2C`: the MIC in the series with Enterococcus faecium is 0.25 µg/mL (≈ 0.194 µM); against Enterococcus faecalis [1] it was 0.5 µg/mL (≈ 0.387 µM); with Staphylococcus aureus [2] it was 0.25 µg/mL (≈ 0.194 µM); against Streptococcus pyogenes, 1 µg/mL (≈ 0.775 µM); in series [3], 0.015 µg/mL (≈ 0.0116 µM). The same compound returned an inhibition at 2 µM in the series on Escherichia coli [15] of 30%. Further, the Kd in [4] was 3 nM. The same compound showed an IC50 in the series on Escherichia coli [17] of 2000 nM.
For orientation: bioavailability means dose-corrected exposure relative to a reference, in per cent. A lower bioavailability goes with poor availability. For the compound `CNC(=O)C[C@@H]1NC(=O)c2csc(n2)-c2ccc(-c3nc(N(CCCCC(=O)O)C(=O)O[C@H]4CC[C@H](C(=O)O)CC4)cs3)nc2-c2csc(n2)-c2csc(n2)[C@H]([C@@H](O)c2ccccc2)NC(=O)CNC(=O)c2nc(sc2COC)[C@H](C(C)C)NC(=O)c2nc1sc2C` [LFF-571], the MIC was less than 0.06 µg/mL in the series on Enterococcus faecium; less than 0.06 µg/mL against Enterococcus faecalis [1]; 0.125 µg/mL (≈ 0.0915 µM) against Staphylococcus aureus [2]; 1 µg/mL (≈ 0.732 µM) with Streptococcus pyogenes; 0.03 µg/mL (≈ 0.022 µM) in [3]. The compound also registered an inhibition at 2 µM in the series with Escherichia coli [15] of 67%. In [4], this compound had a Kd of 6 nM. Moreover, the values for the ED50 in the series with Staphylococcus aureus [5] and in the series with Enterococcus faecalis [6] were 6.9 mg/kg and 2.2 mg/kg, respectively. In series [18], this compound yielded a bioavailability of less than 0.1%. Further, in series [7], the survival at 0.2 mg/kg stood at 0%. Besides, in [8], the survival at 2 mg/kg is 100%. The survival at 20 mg/kg in series [9] turned out to be 100%. For the same compound, the concentration at 1 h in [10] came out at 61 µM; in [12], 44.8 nM. The concentration at 3 h turned out to be 208 µM in [11] and 5.2 nM in series [13] (golden Syrian, plasma). Further, the result in series [14] was Active.
